Results on five compounds are retold here after ChEMBL document CHEMBL1212857, “Syntheses and pharmacological characterization of novel thiazole derivatives as potential mGluR5 PET ligands” (Bioorg Med Chem, 2010).

For data set [1], the target named is Metabotropic glutamate receptor 5 (Rattus norvegicus, UniProt P31424). Description: Displacement of [3H]M-MPEP from mGluR5 in Sprague-Dawley rat brain membranes (cerebellum removed) after 45 mins by liquid scintillation counting.
Another data set concerns Hippocampus. Description: Drug uptake in Sprague-Dawley rat hippocampus at 0.5 to 5 nM after 45 mins by autoradiography. The format is ADME, tissue-based. The note with it: 0.75 h, 0.005 µM. Put shortly:
(§1)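 Frozen rat brain slices thawed 30 min at rt, preincubated 10 min at 4 °C in HEPES–BSA buffer pH 7.4, then covered with 0.5 or 5 nM [18F] tracer for 45 min at rt in a humid chamber. Blocking was by co-incubation with excess unlabeled ABP688. Washes were 3×3 min in HEPES buffer and 2×5 s in water at 4 °C, followed by 40 min drying and 7 min phosphor-plate exposure.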

Data set [2] relates to Plasma. The data set is described as follows: Metabolic stability in human plasma after 120 mins by UPLC analysis. Format: ADME, cell-free. The note with it: 2 h. In outline: (§2)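 [18F] tracer in ethanol added to human or rat plasma and incubated at 37 °C for 120 min. Aliquots taken at 0, 30, 60, 90 and 120 min into ice-cold acetonitrile, centrifuged (5000g, 4 °C, 10 min), and supernatant analysed by radio-UPLC.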

Data set [3] is described as follows: Metabolic stability in rat liver microsomes assessed as compound remaining after 60 mins by UPLC analysis. The format is ADME, Microsome. The note with it: read-out: Stability. Put shortly: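 Pooled rat liver microsomes (0.52 mg/mL protein). Tracer (20–50 nM) preincubated 5 min with 10 mM NADPH in 0.1 M phosphate pH 7.4 at 37 °C before microsomes were added; testosterone served as positive control and boiled microsomes as negative control. Reactions quenched with ice-cold acetonitrile at 0, 15, 30 and 60 min, centrifuged, and supernatant run by UPLC.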

Data set [4] is described as follows: Lipophilicity, log D of the compound at pH 7.4 by shake flask method. Format: physicochemical. The note with it: buffer. Put shortly: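 Shake-flask log D (n = 5): [18F] tracer (80 kBq) added to 0.5 mL 1-octanol and 0.5 mL phosphate buffer pH 7.4, each pre-saturated with the other. Mixed 15 min, centrifuged at 5000g for 5 min, and radioactivity in each phase gamma-counted.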

Data set [5] has as its system Plasma. Description: Metabolic stability in rat plasma after 120 mins by UPLC analysis. The format is ADME, cell-free. The note with it: 2 h. Put shortly: as §2
Another data set deals with Striatum. The data set is described as follows: Drug uptake in Sprague-Dawley rat striatum at 0.5 to 5 nM after 45 mins by autoradiography. The format is ADME, tissue-based. The note with it: 0.75 h, 0.005 µM. Put shortly: as §1
The next data set relates to Cortex. The data set is described as follows: Drug uptake in Sprague-Dawley rat cortex at 0.5 to 5 nM after 45 mins by autoradiography. Format: ADME, tissue-based. The note with it: 0.75 h, 0.005 µM. Put shortly: as §1
Another data set deals with Brain. Description: Drug uptake in Sprague-Dawley rat brain slices at 0.5 to 5 nM after 45 mins by autoradiography in presence of 500 nM of ABP688. The format is ADME, tissue-based. The note with it: 0.75 h, 0.005 µM. In outline: as §1

Metabotropic glutamate receptor 5, sequence (P31424 whole entry): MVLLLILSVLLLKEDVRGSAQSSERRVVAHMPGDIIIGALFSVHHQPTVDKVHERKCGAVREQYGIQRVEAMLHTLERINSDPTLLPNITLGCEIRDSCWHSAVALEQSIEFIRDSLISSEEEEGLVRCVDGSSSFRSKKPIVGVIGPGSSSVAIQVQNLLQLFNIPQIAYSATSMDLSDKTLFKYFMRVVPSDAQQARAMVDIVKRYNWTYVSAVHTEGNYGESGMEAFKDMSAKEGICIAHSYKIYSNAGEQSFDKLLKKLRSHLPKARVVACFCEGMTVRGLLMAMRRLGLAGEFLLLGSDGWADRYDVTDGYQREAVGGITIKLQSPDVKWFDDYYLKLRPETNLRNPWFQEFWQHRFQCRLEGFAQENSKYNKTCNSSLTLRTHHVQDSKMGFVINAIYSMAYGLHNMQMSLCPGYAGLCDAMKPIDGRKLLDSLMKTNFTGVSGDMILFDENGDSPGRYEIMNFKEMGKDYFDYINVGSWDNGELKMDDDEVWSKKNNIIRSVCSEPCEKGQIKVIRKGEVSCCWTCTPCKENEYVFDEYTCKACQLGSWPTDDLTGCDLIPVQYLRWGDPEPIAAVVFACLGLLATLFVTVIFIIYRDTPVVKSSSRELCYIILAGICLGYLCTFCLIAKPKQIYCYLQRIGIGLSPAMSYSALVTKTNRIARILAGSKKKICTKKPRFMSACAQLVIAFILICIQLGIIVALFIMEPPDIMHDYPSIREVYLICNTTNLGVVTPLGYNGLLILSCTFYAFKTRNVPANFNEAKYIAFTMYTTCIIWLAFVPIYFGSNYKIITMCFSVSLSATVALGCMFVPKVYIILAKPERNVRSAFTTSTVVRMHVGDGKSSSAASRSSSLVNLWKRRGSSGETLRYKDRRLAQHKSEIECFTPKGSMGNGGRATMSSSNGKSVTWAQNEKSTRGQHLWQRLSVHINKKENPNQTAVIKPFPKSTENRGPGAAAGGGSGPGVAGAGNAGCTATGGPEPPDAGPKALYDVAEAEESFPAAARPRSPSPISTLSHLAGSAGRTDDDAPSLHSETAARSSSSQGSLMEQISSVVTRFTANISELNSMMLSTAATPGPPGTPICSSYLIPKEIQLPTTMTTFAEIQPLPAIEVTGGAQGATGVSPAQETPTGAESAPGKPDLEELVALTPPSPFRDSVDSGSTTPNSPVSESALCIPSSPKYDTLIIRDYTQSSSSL

Broadly, the Ki is the equilibrium dissociation constant of an inhibitor or competing ligand from its target. Read a low Ki as higher affinity. With `CO/N=C1/C=C(C#Cc2nccs2)CCC1`, the Ki in [1] was found to be 20.3 nM.
Consider `Cc1nc(C#CC2=C/C(=N/OCCOCCF)CCC2)cs1`, for which the Ki in data set [1] turned out to be 21.9 nM.
`CO/N=C1/C=C(C#Cc2csc(CF)n2)CCC1` gave a Ki in data set [1] of 5.5 nM. Compared with the last compound, the Ki is about 4-fold lower.
Still for that read-out and setting: as for `FCCOCCO/N=C1/C=C(C#Cc2cscn2)CCC1`, the figure is 36 nM.
The logD is the decadic logarithm of the distribution of all forms, ionised or not, between an organic phase and buffer at a given pH. Read a high logD as higher lipophilicity. In the case of `CO/N=C1/C=C(C#Cc2csc(C[18F])n2)CCC1`, the Drug uptake result is given as “Active” with Hippocampus, “Active” in the data set with Striatum, “Active” in the data set with Cortex and “Not Active” with Brain. In addition, the Stability result in the data set with Plasma [2] and in the data set on Plasma [5] was “Stable” in each case. Also, the remaining at 1 h in data set [3] amounted to 93%. In data set [4], the logD came to 1.6.
